A short description of assay [1]: Inhibition of tubulin polymerization by DAPI fluorescent assay. The essentials:
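Tubulin (97% pure, 1 mg/ml final) in PME buffer (100 mM PIPES, 1 mM MgSO4, 2 mM EGTA) with DAPI and graded compound, colchicine as internal control. Preincubated 45 min at room temperature, then polymerization started by adding 1 mM GTP. Run 2 h at 37 °C with fluorescence excitation at 360 nm. IC50 taken from a semi-log plot of % inhibition against concentration.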

Assay [2] deals with B16. In words: Cytotoxicity against mouse B16 cells assessed as reduction in cell viability after 48 hrs by MTT assay. The settings on record: B16, 48 h. The format is functional, cell-based. A digest of the protocol: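 B16 cells kept in DMEM with 2 mM L-glutamine, 10% FBS, penicillin/streptomycin at 37 °C, 5% CO2. After 48 h exposure, MTT was read at 562 nm with background subtracted. IC50 is the mean of three independent experiments.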

The test system of assay [3] is HCT-15. In words: Antiproliferative activity against human HCT15 cells after 72 hrs by MTS assay. In kind it is functional, cell-based. As to conditions: HCT-15, 72 h. The essentials: (§1)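 Cells grown in RPMI 1640 with 10% fetal calf serum, streptomycin and fungizone at 37 °C, 5% CO2. MTS reagent was added for 2 h and absorbance read at 490. IC50 is the concentration giving 50% growth inhibition.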

Assay [4] relates to HCT-116. In words: Antiproliferative activity against human HCT116 cells after 72 hrs by MTS assay. The format is functional, cell-based. As to conditions: HCT-116, 72 h. The essentials: as §1
For assay [5], the system named is HT-29. In words: Antiproliferative activity against human HT-29 cells after 72 hrs by MTS assay. The format is functional, cell-based. The settings on record: HT-29, 72 h. A digest of the protocol: as §1

Consider 14 compounds from ChEMBL document CHEMBL1649381, “Domino approach to 2-aroyltrimethoxyindoles as novel heterocyclic combretastatin A4 analogues” (Eur J Med Chem, 2011).

Where only a bound is given, the exact number is not on record here.

Take `COc1ccc(C(=O)c2cc3cc(OC)c(OC)c(OC)c3[nH]2)cc1`: the half-maximal inhibitory concentration (IC50) in assay [1] was 12 µM; in assay [2] it was more than 50 µM.
For `COc1ccc(C(=O)c2cc3cc(OC)c(OC)c(OC)c3[nH]2)cn1`, in that order: 18 µM and more than 50 µM.
For `COc1ccc(C(=O)c2cc3cc(OC)c(OC)c(OC)c3[nH]2)cc1F`, in that order: 20 µM and more than 50 µM.
The corresponding values for `COc1ccc(C(=O)c2cc3c(OC)c(OC)c(OC)cc3[nH]2)cn1` are 15 µM and more than 50 µM.
`COc1ccc(C(=O)c2cc3c(OC)c(OC)c(OC)cc3[nH]2)cc1F`: the results for the IC50 in assay [1] and in assay [2] were more than 20 µM and 16 µM, respectively.
`COc1cc2cc(C(=O)c3ccccc3)[nH]c2c(OC)c1OC`: the 50% inhibitory concentration (IC50) is more than 50 µM in assay [3]; more than 50 µM in assay [4]; more than 50 µM in assay [5]; 9 µM in assay [1]; more than 50 µM in assay [2].
As for `COc1ccc(/C=C\c2cc(OC)c(OC)c(OC)c2)cc1O` [COMBRETASTATIN A4], the 50% inhibitory concentration (IC50) in assay [3] turned out to be 0.001 µM; in assay [4], 0.001 µM; in assay [5], 0.013 µM; in assay [1], 0.27 µM; in assay [2], 0.005 µM.
On to `COc1cc2cc(C(=O)/C=C/c3ccccc3)[nH]c2c(OC)c1OC`, for which the results for the 50% inhibitory concentration (IC50) in assay [1] and in assay [2] were 18 µM and 33 µM, respectively.
Regarding `COc1cc2[nH]c(C(=O)c3ccc(C)cc3)cc2c(OC)c1OC`, the IC50 in assay [3] is 0.61 µM; in assay [4] it was 2.8 µM; in assay [5], 1.09 µM; in assay [1], 4 µM; in assay [2], 10 µM.
On to `COc1cc2[nH]c(C(=O)/C=C/c3ccccc3)cc2c(OC)c1OC`, for which the IC50 in assay [1] was more than 20 µM; in assay [2], 16 µM.
For `COc1cc2cc(C(=O)c3ccc(C)cc3)[nH]c2c(OC)c1OC`, the IC50 in assay [3] was more than 50 µM; in assay [4] it was more than 50 µM; in assay [5], more than 50 µM; in assay [1], more than 20 µM; in assay [2] it was 10 µM.
In the case of `COc1cc2[nH]c(C(=O)c3ccc(C)c(N)c3)cc2c(OC)c1OC`, the IC50 in assay [3] came out at 0.32 µM; in assay [4] it was 2 µM; in assay [5], 0.99 µM; in assay [1] it was 10 µM; in assay [2] it was 36 µM.
For `COc1ccc(C(=O)c2cc3c(OC)c(OC)c(OC)cc3[nH]2)cc1`, in that order: 0.45 µM, 4.2 µM, 1.24 µM, 9 µM and more than 50 µM.
`COc1cc2[nH]c(C(=O)c3ccccc3)cc2c(OC)c1OC`: the IC50 in assay [1] was more than 20 µM; in assay [2], 45 µM.
